# CHRM5 antagonist: antagonists of human muscarinic M5 receptor (CHRM5) | P08912 | CHO-hM5 cells, Fluo-8 calcium fluorescence, ACh EC80 | inhibition, % at 3 µM | actives 0.59% (n = 360,000) | AID 624040;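 active means inhibition above a per-plate cutoff, the mean of that plate's test compounds plus 3 SD, cut at about 27% in these data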
# Target sequence (P08912 whole entry, looked up): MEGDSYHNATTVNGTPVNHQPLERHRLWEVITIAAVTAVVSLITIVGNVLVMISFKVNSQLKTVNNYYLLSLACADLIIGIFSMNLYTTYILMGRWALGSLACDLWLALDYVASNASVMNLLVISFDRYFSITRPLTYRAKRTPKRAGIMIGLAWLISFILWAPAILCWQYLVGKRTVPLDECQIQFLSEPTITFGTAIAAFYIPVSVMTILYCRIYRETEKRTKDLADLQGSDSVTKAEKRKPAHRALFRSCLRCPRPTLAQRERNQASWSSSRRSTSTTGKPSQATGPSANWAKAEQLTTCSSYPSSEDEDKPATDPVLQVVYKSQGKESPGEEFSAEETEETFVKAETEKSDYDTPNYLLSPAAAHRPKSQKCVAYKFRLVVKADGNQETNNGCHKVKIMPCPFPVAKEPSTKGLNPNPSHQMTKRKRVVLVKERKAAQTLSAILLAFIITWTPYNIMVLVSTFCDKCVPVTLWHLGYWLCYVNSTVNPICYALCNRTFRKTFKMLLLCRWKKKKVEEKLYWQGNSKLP
# M5 ag: agonists of human muscarinic M5 receptor (CHRM5). P08912. CHO-K1 hM5 cells, Fluo-8 calcium fluorescence; 0% DMSO wells, 100% maximal acetylcholine response. activation, % at 3 µM. actives 0.19% (n = 360,000). AID 624037;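 active means activation above the run's mean over test compounds plus 3 SD, cut at about 23% in these data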;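 further: signal is peak over basal fluorescence ratio across the kinetic read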
# CHRM1 PAM: human CHRM1 positive allosteric modulation; P11229; CHO-K1 hM1, Fluo-8 calcium fluorescence, ACh EC20; 0% = ACh EC20, 100% = maximal ACh; activation, % at 3 µM; actives 0.088% (n = 360,000); AID 588819; in the data active means activation above about 19%, passing the limit was not always enough
# M5 PAM: CHRM5 positive allosteric modulation. P08912. CHO-K1 hM5, Fluo-8 calcium, ACh EC20 PAM; 0% = ACh EC20, 100% = ACh EC100. activation, % at 3 µM. actives 0.3% (n = 360,000);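 active means activation above the run cutoff, the mean activation of all test compounds plus 3 SD, cut at about 18% in these data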
#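 Assay system: CHO-K1 hM5 cells / Incubation: Fluo-8 loading 80 min at 37 °C plus 30 min room temperature / Technique: Fluo-8 calcium dye fluorescence, kinetic read / Repeats: single replicate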
# M1 ag: human M1 muscarinic receptor agonism; P11229; CHO-K1 hM1, Fluo-8 calcium fluorescence, agonist mode; 0% DMSO, 100% acetylcholine EC100; activation, % at 3 µM; actives 0.33% (n = 360,000); AID 588814;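 active means activation above the run's mean compound activation plus 3 SD, cut at about 16% in these data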;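 further: peak over basal fluorescence ratio within a 140 s kinetic read after compound addition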
# M1 antag: human CHRM1 antagonism; CHO-K1 hM1, Fluo-8 calcium fluorescence, ACh EC80 antagonist; inhibition, % at 3 µM; actives 1.3% (n = 360,000); AID 588852;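 active means percent inhibition above its own plate's cutoff, namely the mean of that plate's compound wells plus 3 SD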;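 further: peak over basal fluorescence ratio during 140 s after agonist addition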
# Hits are given with their value; – = inactive; · = no result given. A selection: hits, their analogues and other compounds. The true share with any hit is near 2%.
SMILES,CHRM5 antagonist,M5 ag,CHRM1 PAM,M5 PAM,M1 ag,M1 antag
CCc1nn2c(=O)c(S(=O)(=O)Nc3ccc(Cl)cc3)c(C)nc2s1,–,–,–,–,–,–
Cc1ccc(S(=O)(=O)N2CCOC2CNC(=O)C(=O)NCCCN2CCOCC2)cc1 (centres undefined),–,–,23,–,–,–
O=C(c1ccc(N2CCCCC2)c([N+](=O)[O-])c1)N1CCN(S(=O)(=O)c2ccccc2)CC1,–,–,–,–,–,–
CCCCn1c(N)c(N(CC(C)C)C(=O)Cc2ccc(S(=O)(=O)N3CCOCC3)s2)c(=O)[nH]c1=O,–,–,–,–,17,–
CCOC(=O)C1=CC[C@@H](c2cccc(Br)c2)N(S(=O)(=O)c2ccc(F)cc2)[C@H]1c1cccc(Cl)c1,–,–,·,–,·,·
COc1ccc(CN(CCc2ccccc2)Cc2ccccc2)cc1OC,–,–,–,–,–,–
COc1ccc(/C=C2/SC(=S)N(Cc3ccccc3)C2=O)cc1O,–,–,–,–,–,–
CCOC(=O)C1CCCN(S(=O)(=O)c2ccc(S(=O)(=O)N(CC)CC)cc2)C1 (centres undefined),33.0,–,–,–,–,–
CCn1nc(C(=O)N2CCN(Cc3nc4ccccc4s3)CC2)c2ccccc2c1=O,–,–,–,–,–,38.5
COC(=O)Cc1ccc(OC2(C)CCN(Cc3csc4ccccc34)C2)cc1 (centres undefined),–,–,–,–,–,29
COc1ccc(/C=C/CN2CCCC(CCC(=O)NCc3ccc(F)c(F)c3)C2)cc1 (centres undefined),–,–,–,–,–,84.3
O=C(NCC1CCN(Cc2cccc(Cl)c2)CC1)C1CCCN(c2ncnc3c2nc2n3CCCCC2)C1 (centres undefined),–,–,–,–,–,75
O=C(CNC(=O)c1cncc(Br)c1)Nc1ccc(F)c(F)c1F,–,–,–,–,–,–
C=C1SC(Nc2c(C)cc(C)cc2C)=NC12CCCCC2,–,–,–,–,–,68.3
COc1cc(/C=C2\SC(=S)N(c3cccnc3)C2=O)ccc1O,–,–,–,–,–,–
Cn1c2c(c(=O)n(C)c1=O)CN(Cc1ccccc1)CN2,–,–,–,–,–,–
Cc1ccc(NC(=O)C2CCN(S(=O)(=O)c3ccc(N4CCCC4=O)cc3)CC2)cc1Cl,49.5,–,–,–,–,47.2
O=[N+]([O-])c1ccc(N=Nc2c(Cl)cc(O)cc2Cl)cc1,30,–,–,–,–,32
CCC(=O)N1CCN(c2ccc(NC(=O)c3ccco3)cc2Cl)CC1,–,–,–,–,–,–
C/C(=N\NC(=O)CO/N=C(\C)c1cccs1)c1ccc(N)cc1,–,–,–,–,–,–
Cc1ccccc1C(=O)NNC(=S)NC(=O)c1ccccc1,–,–,–,–,63,–
C=CC[n+]1c(/C=C2\C=Cc3cc(C)ccc3N2CC)ccc2ccccc21,37,–,–,–,–,54
O=C(Nc1ccc(S(=O)(=O)N2CCCc3ccccc32)cc1)C1CCCO1 (centres undefined),–,–,–,–,–,40
Cc1ccc(-n2nnnc2Sc2ccc(S(=O)(=O)NCCN(C)C)cc2[N+](=O)[O-])cc1,–,–,–,–,–,86
COc1cc(/C=C/C(=O)O)cc(S(=O)(=O)NCc2ccco2)c1OC,–,–,–,–,–,–
SMILES,CHRM5 antagonist,M5 ag,CHRM1 PAM,M5 PAM,M1 ag,M1 antag
CC(C)Cc1ccc(C(C)C(=O)Nc2nccs2)cc1 (centres undefined),–,38,–,–,24,–
O=C1NC[C@H](CCCCN2C[C@H](Cc3ccc(O)cc3)N(CC3CCCCC3)C(=O)C2=O)N(CC2CCCCC2)C1=O,–,–,·,–,·,·
C[C@@H]1CN([C@H](C)CO)C(=O)CCCn2nncc2CO[C@H]1CN(C)S(=O)(=O)c1ccc(Oc2ccccc2)nc1,–,–,–,–,–,–
CCOC(=O)C1CCCN(C(=S)Nc2ccc(S(=O)(=O)N3CCOCC3)cc2)C1 (centres undefined),–,41.8,–,–,62.6,53.6
Cc1cccc(CN2[C@H](COCc3ccccc3)C=CS2(=O)=O)c1,–,–,–,–,–,–
O=C(NNC(=O)c1ccncc1)Nc1ccc(N=Nc2ccccc2)cc1,–,–,–,–,18.4,–
Cc1ccc(S(=O)(=O)N2C[C@H]3[C@H]4C(=O)N(C)C(=O)[C@H]4CC(=O)[C@H]3[C@@H]2c2ccccc2F)cc1,–,–,–,–,–,–
COc1cccc(C(=O)N(C)CC2CCN(CCc3cccc(C(F)(F)F)c3)CC2)c1,–,–,–,–,–,–
O=C(C[n+]1ccc(Cc2ccccc2)cc1)Nc1ccc([N+](=O)[O-])cc1Cl,–,–,–,–,–,86
O=C(C1CCN(c2nnc(N3CCCC3=O)s2)CC1)N1CCN(c2cccc(C(F)(F)F)c2)CC1,–,–,–,–,–,77
Cc1sc2ncnc(N/N=C/c3cccc(O)c3)c2c1C,–,–,–,–,–,–
COc1ccc(C(=O)OCC(=O)Nc2cccc(S(=O)(=O)N3CCCCCC3)c2)cc1[N+](=O)[O-],–,–,–,–,–,54
CCCCOc1ccc(Br)cc1CSC(=N)N,40,–,–,–,–,26
O=C(O)c1ccc(N/N=C/C=C/c2ccc([N+](=O)[O-])o2)cc1,28,36,–,–,27,36
COc1ccc(N(CC(=O)NCc2ccc(F)cc2)S(=O)(=O)c2c(C)n[nH]c2C)cc1,–,–,–,–,–,–
NC(=S)NN=C1CSSC1,–,–,–,–,–,–
COc1cccc(C(=O)NCC[N+](C)(C)C)c1,–,–,·,–,·,·
NS(=O)(=O)c1ccc(NC(=O)C2C3C=CC(C3)C2C(=O)O)cc1 (centres undefined),–,–,–,18,–,–
Cc1cc(C)c2nc(N3CCC(C(=O)N4CCCC4)CC3)sc2c1,–,–,–,–,–,37
CCN(CC)CCSc1nc2ccccc2n1Cc1ccccc1,40,–,–,–,–,90
N#Cc1ccccc1OCC(=O)OCCCOC(=O)COc1ccccc1C#N,27,–,–,–,–,–
O=C(O)c1ccccc1NC(=O)C1CCN(S(=O)(=O)c2ccc3c(c2)OCCO3)CC1,–,–,–,–,–,–
CS(=O)(=O)Nc1ccc(-c2cccc3nccn23)cc1,–,–,–,–,–,24.1
C[C@@H](NS(=O)(=O)c1cc(Cl)ccc1F)[C@H](O)c1ccccc1,–,–,–,–,–,–
Cn1c(CC(=O)Nc2ccc(Cl)c(Cl)c2)n[nH]c1=S,–,–,–,–,–,–
O=C1/C(=C\c2cc(Cl)c(O)c(Cl)c2)SC(=S)N1Cc1ccccc1,–,–,–,–,51.4,53.6
